Measured values from ChEMBL document CHEMBL3272008, “Synthesis and biological actions of 2-substituted quinolizidines” (J Med Chem, 1976).
Activity calls are given as the source filed them. The rule behind the calls is not given here.

Assays:
Mus musculus [1] = assay: Depression of forced motor activity in Swiss-Webster mouse at 50 mg/kg, ip after 30 mins by rotarod test relative to control; assay type: functional; settings: route intraperitoneal
Outline: (§1)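 Mice were dosed ip with vehicle or compound dissolved in a minimum of 1.5 M NaH2PO4 and diluted with water. On the rotarod, speed was 4 rpm for 30 sec, then 6 rpm for 30 sec, then increased every 30 sec up to a maximum of 50 rpm until the fall. Each mouse had four trials, two per day on two consecutive days, spaced 4–6 hr apart. The fourth trial was run 30 min after dosing. The read-out was trial time (sec) as % of control, with significance by Student's t test (p < 0.05).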

Mus musculus [2] = assay: Depression of forced motor activity in Swiss-Webster mouse at 25 mg/kg, ip after 30 mins by rotarod test relative to control; assay type: functional; settings: route intraperitoneal; outline: as §1
Mus musculus [3] = assay: Depression of spontaneous motor activity in Swiss-Webster mouse at 25 mg/kg, ip by photocell cage test relative to control; assay type: functional; settings: route intraperitoneal
Outline: (§2)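 Compound was dissolved in minimal 1.5 M NaH2PO4, diluted with water and given ip. Two mice given the same dose went into each of three photocell actophotometer cages 10 min after the rotarod test started. Counts were taken over 15 min, starting 5 min after placement. A factorial design across cages cancelled differences between units. Results were given as % of control, with significance by Student's t test (p < 0.05).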

[4] = Acute toxicity in ip dosed Swiss-Webster mouse administered as single dose after 7 days; assay type: organism-based; settings: in vivo
Outline: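 Mice given a single ip dose at each of four dose levels; lethality followed over 7 days; LD50 with 95% confidence limits estimated by the method of Weil. Compounds dissolved in minimal 1.5 M NaH2PO4, diluted with water; haloperidol in minimal 50% (w/v) tartaric acid-water.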

Mus musculus [5] = assay: Depression of spontaneous motor activity in Swiss-Webster mouse at 50 mg/kg, ip by photocell cage test relative to control; assay type: functional; settings: route intraperitoneal; outline: as §2
Mus musculus [6] = assay: Depression of spontaneous motor activity in Swiss-Webster mouse at 12.5 mg/kg, ip by photocell cage test relative to control; assay type: functional; settings: route intraperitoneal; outline: as §2
Mus musculus [7] = assay: Depression of forced motor activity in Swiss-Webster mouse at 12.5 mg/kg, ip after 30 mins by rotarod test relative to control; assay type: functional; settings: route intraperitoneal; outline: as §1
Mus musculus [8] = assay: Depression of forced motor activity in Swiss-Webster mouse at 15 mg/kg, ip after 30 mins by rotarod test relative to control; assay type: functional; settings: route intraperitoneal
Outline: (§3)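 Rotarod in mice: rod at 4 rpm for 30 sec, 6 rpm next 30 sec, then stepped up every 30 sec (max 50 rpm) until fall. Six mice at a time, four trials (two per day, 4–6 hr apart, two consecutive days); vehicle or compound ip 30 min before fourth trial. Time on rod as % of control; Student's t test, p < 0.05.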

Mus musculus [9] = assay: Depression of spontaneous motor activity in Swiss-Webster mouse at 30 mg/kg, ip by photocell cage test relative to control; assay type: functional; settings: route intraperitoneal
Outline: (§4)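 Spontaneous activity in three photocell cages: two mice given the same ip dose placed per cage 10 min after rotarod start; 15-min count begun 5 min after placement. Each dose run in factorial design across all three cages to offset unit sensitivity. Counts expressed as % of control; Student's t test, p < 0.05.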

Mus musculus [10] = assay: Depression of spontaneous motor activity in Swiss-Webster mouse at 15 mg/kg, ip by photocell cage test relative to control; assay type: functional; settings: route intraperitoneal; outline: as §4
Mus musculus [11] = assay: Depression of forced motor activity in Swiss-Webster mouse at 30 mg/kg, ip after 30 mins by rotarod test relative to control; assay type: functional; settings: route intraperitoneal; outline: as §3
Mus musculus [12] = assay: Depression of spontaneous motor activity in Swiss-Webster mouse at 60 mg/kg, ip by photocell cage test relative to control; assay type: functional; settings: route intraperitoneal; outline: as §4
Mus musculus [13] = assay: Depression of forced motor activity in Swiss-Webster mouse at 60 mg/kg, ip after 30 mins by rotarod test relative to control; assay type: functional; settings: route intraperitoneal; outline: as §3
Mus musculus [14] = assay: Depression of forced motor activity in Swiss-Webster mouse at 100 mg/kg, ip after 30 mins by rotarod test relative to control; assay type: functional; settings: route intraperitoneal; outline: as §3
Mus musculus [15] = assay: Depression of spontaneous motor activity in Swiss-Webster mouse at 100 mg/kg, ip by photocell cage test relative to control; assay type: functional; settings: route intraperitoneal; outline: as §4
Rattus norvegicus [16] = assay: Reduction in body temperature in Wistar rat at 20 mg/kg, ip relative to control; assay type: functional; settings: route intraperitoneal
Outline: (§5)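 Male Wistar rats (175–225 g) were injected ip, with three treated rats and one control per dose. Compounds were in minimal 1.5 M NaH2PO4 diluted with water; the reference drug was in minimal 50% (w/v) tartaric acid-water. Gross behavior was observed. Respiratory rate, heart rate, rectal temperature and pupil size were measured at time points after dosing.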

Rattus norvegicus [17] = assay: Reduction in startle response in Wistar rat at 20 mg/kg, ip after 0.5 to 1 hr; assay type: functional, organism-based; parameters: dose 20 mg/kg; outline: as §5
Rattus norvegicus [18] = assay: Reduction of respiration rate in Wistar rat at 1 to 6 mg/kg, ip after 0.5 to 1 hr; assay type: functional, organism-based; settings: 20 mg/kg, in the assay text read “20 mg/kg” for “1 to 6 mg/kg”; outline: as §5
Rattus norvegicus [19] = assay: Depression of motor activity in Wistar rat at 20 mg/kg, ip after 0.5 to 1 hr; assay type: functional, organism-based; parameters: dose 20 mg/kg; outline: as §5
Rattus norvegicus [20] = assay: Reduction in grip strength in Wistar rat at 20 mg/kg, ip after 0.5 to 1 hr; assay type: functional, organism-based; parameters: dose 20 mg/kg; outline: as §5
Rattus norvegicus [21] = assay: Induction of ptosis in Wistar rat at 20 mg/kg, ip after 10 mins to 3 hrs; assay type: functional, organism-based; parameters: dose 20 mg/kg; outline: as §5
Rattus norvegicus [22] = assay: Reduction of heart rate in Wistar rat at 1 to 6 mg/kg, ip after 0.5 to 1 hr; assay type: functional, organism-based; settings: 20 mg/kg, in the assay text read “20 mg/kg” for “1 to 6 mg/kg”; outline: as §5
Mus musculus [23] = assay: Depression of spontaneous motor activity in ip dosed Swiss-Webster mouse by photocell cage test relative to control; assay type: functional, organism-based; outline: as §2
Mus musculus [24] = assay: Depression of forced motor activity in ip dosed Swiss-Webster mouse after 30 mins by rotarod test relative to control; assay type: functional, organism-based; outline: as §1
Rattus norvegicus [25] = assay: Depression of motor activity in Wistar rat at 25 mg/kg, ip; assay type: functional, organism-based; parameters: dose 25 mg/kg; outline: as §5
Rattus norvegicus [26] = assay: Increase in salivation in Wistar rat at 25 mg/kg, ip after 0.5 to 1 hr; assay type: functional, organism-based; parameters: dose 25 mg/kg; outline: as §5
Rattus norvegicus [27] = assay: Induction of ptosis in Wistar rat at 25 mg/kg, ip after 2 hrs; assay type: functional, organism-based; parameters: dose 25 mg/kg; outline: as §5
Mus musculus [28] = assay: Depression of forced motor activity in Swiss-Webster mouse at 6.25 mg/kg, ip after 30 mins by rotarod test relative to control; assay type: functional; settings: route intraperitoneal; outline: as §1
Rattus norvegicus [29] = assay: Reduction in rectal temperature in Wistar rat at 25 mg/kg, ip relative to control; assay type: functional; settings: route intraperitoneal; outline: as §5
Rattus norvegicus [30] = assay: Reduction in heart rate in Wistar rat at 25 mg/kg, ip; assay type: functional, organism-based; parameters: dose 25 mg/kg; outline: as §5
Rattus norvegicus [31] = assay: Reduction in respiratory rate in Wistar rat at 25 mg/kg, ip; assay type: functional, organism-based; parameters: dose 25 mg/kg; outline: as §5
Mus musculus [32] = assay: Depression of spontaneous motor activity in Swiss-Webster mouse at 6.25 mg/kg, ip by photocell cage test relative to control; assay type: functional; settings: route intraperitoneal; outline: as §2
Mus musculus [33] = assay: Acute toxicity in ip dosed Swiss-Webster mouse assessed as intense and prolonged convulsions administered as single dose after 72 hrs; assay type: organism-based; settings: in vivo
Rattus norvegicus [34] = assay: Induction of ptosis in Wistar rat at 25 mg/kg, ip after 0.5 to 1 hr; assay type: functional, organism-based; parameters: dose 25 mg/kg; outline: as §5
Rattus norvegicus [35] = assay: Increase in salivation in Wistar rat at 25 mg/kg, ip after 2 hrs; assay type: functional, organism-based; parameters: dose 25 mg/kg; outline: as §5
Rattus norvegicus [36] = assay: Depression of motor activity in Wistar rat at 1 to 6 mg/kg, ip; assay type: functional, organism-based; outline: as §5
Mus musculus [37] = assay: Depression of spontaneous motor activity in Swiss-Webster mouse at 10 mg/kg, ip by photocell cage test relative to control; assay type: functional; settings: route intraperitoneal; outline: as §4
Rattus norvegicus [38] = assay: Induction of ptosis in Wistar rat at 1 to 6 mg/kg, ip; assay type: functional, organism-based; settings: in the assay text read “6 mg/kg” for “1 to 6 mg/kg”; outline: as §5
Mus musculus [39] = assay: Acute toxicity in ip dosed Swiss-Webster mouse assessed as ataxia administered as single dose after 72 hrs; assay type: organism-based; settings: in vivo
Mus musculus [40] = assay: Depression of spontaneous motor activity in Swiss-Webster mouse at 5 mg/kg, ip by photocell cage test relative to control; assay type: functional; settings: route intraperitoneal; outline: as §4
Mus musculus [41] = assay: Depression of spontaneous motor activity in Swiss-Webster mouse at 2.5 mg/kg, ip by photocell cage test relative to control; assay type: functional; settings: route intraperitoneal; outline: as §2
Mus musculus [42] = assay: Acute toxicity in ip dosed Swiss-Webster mouse assessed as death administered as single dose after 72 hrs; assay type: organism-based; settings: in vivo
Mus musculus [43] = assay: Acute toxicity in ip dosed Swiss-Webster mouse assessed as tremor administered as single dose after 72 hrs; assay type: organism-based; settings: in vivo
Mus musculus [44] = assay: Depression of forced motor activity in Swiss-Webster mouse at 5 mg/kg, ip after 30 mins by rotarod test relative to control; assay type: functional; settings: route intraperitoneal; outline: as §3
Mus musculus [45] = assay: Depression of forced motor activity in Swiss-Webster mouse at 10 mg/kg, ip after 30 mins by rotarod test relative to control; assay type: functional; settings: route intraperitoneal; outline: as §3
Mus musculus [46] = assay: Depression of forced motor activity in Swiss-Webster mouse at 2.5 mg/kg, ip after 30 mins by rotarod test relative to control; assay type: functional; settings: route intraperitoneal; outline: as §1
Rattus norvegicus [47] = assay: Reduction in body temperature in Wistar rat at 1 to 6 mg/kg, ip relative to control; assay type: functional; settings: dose mg/kg 6; route intraperitoneal; in the assay text read “6 mg/kg” for “1 to 6 mg/kg”; outline: as §5

SMILES	Activity (Mus musculus [1]) [%]	Activity (Mus musculus [2]) [%]	Activity (Mus musculus [3]) [%]	LD50 at 168 h [4] [mg/kg]	Activity (Mus musculus [5]) [%]	Activity (Mus musculus [6]) [%]	Activity (Mus musculus [7]) [%]	Activity (Mus musculus [8]) [%]	Activity (Mus musculus [9]) [%]	Activity (Mus musculus [10]) [%]	Activity (Mus musculus [11]) [%]	Activity (Mus musculus [12]) [%]	Activity (Mus musculus [13]) [%]	Activity (Mus musculus [23])	Activity (Mus musculus [24])	also measured
O[C@@]1(c2ccc(C(F)(F)F)cc2)CCN2CCCCC2C1 (single isomer, unassigned)	83.5	92.3	82.7	130	45.2	49.7	99.3	–	–	–	–	–	–	–	–	–
O[C@@]1(c2cccc(Cl)c2)CCN2CCCCC2C1 (single isomer, unassigned)	–	–	–	180	–	–	–	96.5	154.9	166.7	105	44.3	51.4	–	–	–
O[C@@]1(c2cccc(C(F)(F)F)c2)CCN2CCCCC2C1 (single isomer, unassigned)	100.5	97.9	119	262	111	–	–	–	–	–	–	–	–	–	–	Activity (Mus musculus [14]): 29.6%; Activity (Mus musculus [15]): 5.5%
O=C(c1ccc(F)cc1)[C@@H]1CCN2CCCC[C@@H]2C1 (single isomer, unassigned)	–	–	–	193	–	–	–	26.5	9.6	2.5	15.2	0	4.8	Dose-dependent effect	Dose-dependent effect	T (Rattus norvegicus [16]): 3 °C; Activity (Rattus norvegicus [17]): Active; Activity (Rattus norvegicus [18]): Active; Activity (Rattus norvegicus [19]): Active; Activity (Rattus norvegicus [20]): Active; Activity (Rattus norvegicus [21]): Active; Activity (Rattus norvegicus [22]): Active
O=C(c1ccc(F)cc1)[C@H]1CCN2CCCC[C@@H]2C1 (single isomer, unassigned)	–	23	10.2	86.1	–	48.5	55.5	–	–	–	–	–	–	Dose-dependent effect	Dose-dependent effect	Activity (Rattus norvegicus [25]): Active; Activity (Rattus norvegicus [26]): Active; Activity (Rattus norvegicus [27]): inactive; Activity (Mus musculus [28]): 65.6%; T (Rattus norvegicus [29]): 2.9 °C; Activity (Rattus norvegicus [30]): Active; Activity (Rattus norvegicus [31]): Active; Activity (Mus musculus [32]): 95.6%; Activity (Mus musculus [33]): Toxic; Activity (Rattus norvegicus [34]): Active; Activity (Rattus norvegicus [35]): inactive
O=C(CCCN1CCC(O)(c2ccc(Cl)cc2)CC1)c1ccc(F)cc1 [HALOPERIDOL]	–	–	–	49.7	–	–	–	–	–	–	–	–	–	–	–	Activity (Rattus norvegicus [36]): Active; Activity (Mus musculus [37]): 0.2%; Activity (Rattus norvegicus [38]): Active; Activity (Mus musculus [39]): Toxic; Activity (Mus musculus [40]): 13%; Activity (Mus musculus [41]): 27.6%; Activity (Mus musculus [42]): Toxic; Activity (Mus musculus [43]): Toxic; Activity (Mus musculus [44]): 79.4%; Activity (Mus musculus [45]): 26.4%; Activity (Mus musculus [46]): 99.3%; T (Rattus norvegicus [47]): 2 °C
